pIC50: −log10 of the molar value. One block for each compound: values may come before it. The source made the active and inactive calls. No cut-off for these calls is given here.
How the values were obtained:
NIH3T3 = experiment: Antiproliferative activity against mouse NIH/3T3 cells after 72 hrs by MTT assay; type: cell-based; settings: NIH3T3, 72 h
A-431 = experiment: Antiproliferative activity against human A431 cells after 72 hrs by MTT assay; type: functional, cell-based; settings: A-431, 72 h
[1] = Toxicity in mouse BNL 1ME A.7R.1 cells allografted Balb/c mouse model assessed as body weight loss at 50 mg/kg, ip daily measured after 3 days; type: organism-based; parameters: dose 50 mg/kg, route intraperitoneal; settings: in vivo, 72 h
HUVEC [2] = experiment: Antiangiogenic activity in HUVEC assessed as reduction in cell migration at 1 uM after 4 hrs by matrigel assay; type: functional, cell-based; settings: Homo sapiens, in the assay text read “by modified Boyden chamber assay” for “by matrigel assay”
Method in brief: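 Modified Boyden chamber. HUVECs (3×10^4 cell/cm²) were placed on 5.0 µm pore inserts in basal medium with 1% FCS, ±1 µM compound; the lower chamber held growth-factor medium. After 4 h, cells were fixed, the upper side was swabbed, and membranes were DAPI-stained. Nuclei were counted in five fields per insert. Five repeats; results are the percent change from growth-factor-only controls.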

[3] = target: T1, Platelet-derived growth factor receptor beta (Homo sapiens, UniProt P09619); experiment: Inhibition of PDGFRbeta (unknown origin) at 1 uM
[4] = target: Vascular endothelial growth factor receptor 2 (Homo sapiens) (UniProt P35968); experiment: Inhibition of VEGFR2 (unknown origin) at 1 uM
Method in brief: (§1)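 Recombinant FGFR-1 or VEGFR-2 (final 200 ng/mL) in MOPS pH 7.2 buffer with MgCl2, EGTA, EDTA, DTT and BSA. Compound range was 1–0.01 µM. Reactions used myelin basic protein (0.2 mg/ml), 0.05 mM ATP and 0.25 μCi [γ-32P]ATP, 30 °C for 20 min.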

[5] = target: Tyrosine-protein kinase ABL1 (Homo sapiens, UniProt P00519); experiment: Inhibition of Abl (unknown origin)
[6] = target: Proto-oncogene tyrosine-protein kinase Src (Homo sapiens, UniProt P12931); experiment: Inhibition of Src (unknown origin)
[7] = target: Fibroblast growth factor receptor 1 (Homo sapiens, UniProt P11362); experiment: Inhibition of FGFR1 (unknown origin); method in brief: as §1
[8] = target: Epidermal growth factor receptor (Homo sapiens, UniProt P00533); experiment: Inhibition of EGFR (unknown origin)
[9] = Antiproliferative activity against mouse BNL 1ME A.7R.1 cells after 72 hrs by MTT assay; type: functional, cell-based
HT-29 = experiment: Antiproliferative activity against human HT-29 cells after 72 hrs by MTT assay; type: functional, cell-based; settings: HT-29, 72 h
HeLa = experiment: Antiproliferative activity against human HeLa cells after 72 hrs by MTT assay; type: functional, cell-based
HUVEC [10] = experiment: Antiproliferative activity against HUVEC after 72 hrs by MTT assay; type: cell-based; settings: Homo sapiens
[11] = Antiproliferative activity against human MCF7/beta cells after 72 hrs by MTT assay; type: functional, cell-based; settings: MCF7, 72 h
Mus musculus [12] = experiment: Inhibition of FGF2-induced neovascularization in C57/BL6 mouse assessed as reduction in hemoglobin concentration in matrigel plug at 1 uM, sc measured after 7 days; type: functional, organism-based
Method in brief: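 Three-month-old C57/BL6 mice under isoflurane received 0.5 mL Matrigel GFR subcutaneously into the flank. The gel contained heparin (12 U.I.), ±FGF-2 200 ng/plug and 1 µM compound. After 7 days, plugs were removed and steeped overnight at 4 °C in 0.1% Brij-35/PBS. Hemoglobin was measured with Drabkin's reagent at 540 nm.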

HUVEC [13] = experiment: Antiproliferative activity against HUVEC assessed as reduction in cell viability at 10 uM after 24 hrs by MTT assay; type: cell-based; settings: human
Method in brief: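 Primary HUVECs (passage ≤5) were seeded at 1×10^4 cell/cm² and grown for 24 h. They were exposed to compound at 10 μM for 24 h (20 h, then MTT 0.50 mg/ml for 4 h). Absorbance was read at 570 nm. Results are the percent change from untreated cultures; mean ± SD of ≥3 experiments.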

HUVEC [14] = experiment: Induction of apoptosis in HUVEC assessed as mono-/oligo-nucleosome formation at 10 uM after 24 hrs by ELISA; type: functional, cell-based; settings: Homo sapiens
HUVEC [15] = experiment: Antiangiogenic activity in HUVEC assessed as effect on number of cell meshwork at 0.1 uM after 18 hrs; settings: Homo sapiens
HUVEC [16] = experiment: Antiangiogenic activity in HUVEC assessed as disruption of tube-like structures at 0.1 uM after 18 hrs by phase contrast microscopy; settings: Homo sapiens
Mus musculus [17] = experiment: Antitumor activity against mouse BNL 1ME A.7R.1 cells allografted in Balb/c mouse assessed as tumor growth inhibition at 50 mg/kg, ip daily measured after 7 days; type: functional, organism-based; parameters: dose 50 mg/kg
Method in brief: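 Male Balb/c mice, 10 weeks old, received 10⁷ BNL 1ME A.7R.1 cells in PBS subcutaneously in the dorsal region. From day 7, mice were dosed daily ip with 50 mg/kg in 0.9% NaCl with 5% PEG 400 and 0.5% Tween 80, or vehicle. Tumors were measured daily for 7 days by caliper (V = AB²/2). Mean ± SEM, five animals per group.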

[18] = target: T1, Platelet-derived growth factor receptor beta; experiment: Inhibition of PDGFRbeta (unknown origin)
HUVEC [19] = experiment: Antiangiogenic activity in HUVEC assessed as decrease in dimensional parameters at 0.1 uM after 18 hrs; settings: Homo sapiens

T1 sequence (P09619 whole entry): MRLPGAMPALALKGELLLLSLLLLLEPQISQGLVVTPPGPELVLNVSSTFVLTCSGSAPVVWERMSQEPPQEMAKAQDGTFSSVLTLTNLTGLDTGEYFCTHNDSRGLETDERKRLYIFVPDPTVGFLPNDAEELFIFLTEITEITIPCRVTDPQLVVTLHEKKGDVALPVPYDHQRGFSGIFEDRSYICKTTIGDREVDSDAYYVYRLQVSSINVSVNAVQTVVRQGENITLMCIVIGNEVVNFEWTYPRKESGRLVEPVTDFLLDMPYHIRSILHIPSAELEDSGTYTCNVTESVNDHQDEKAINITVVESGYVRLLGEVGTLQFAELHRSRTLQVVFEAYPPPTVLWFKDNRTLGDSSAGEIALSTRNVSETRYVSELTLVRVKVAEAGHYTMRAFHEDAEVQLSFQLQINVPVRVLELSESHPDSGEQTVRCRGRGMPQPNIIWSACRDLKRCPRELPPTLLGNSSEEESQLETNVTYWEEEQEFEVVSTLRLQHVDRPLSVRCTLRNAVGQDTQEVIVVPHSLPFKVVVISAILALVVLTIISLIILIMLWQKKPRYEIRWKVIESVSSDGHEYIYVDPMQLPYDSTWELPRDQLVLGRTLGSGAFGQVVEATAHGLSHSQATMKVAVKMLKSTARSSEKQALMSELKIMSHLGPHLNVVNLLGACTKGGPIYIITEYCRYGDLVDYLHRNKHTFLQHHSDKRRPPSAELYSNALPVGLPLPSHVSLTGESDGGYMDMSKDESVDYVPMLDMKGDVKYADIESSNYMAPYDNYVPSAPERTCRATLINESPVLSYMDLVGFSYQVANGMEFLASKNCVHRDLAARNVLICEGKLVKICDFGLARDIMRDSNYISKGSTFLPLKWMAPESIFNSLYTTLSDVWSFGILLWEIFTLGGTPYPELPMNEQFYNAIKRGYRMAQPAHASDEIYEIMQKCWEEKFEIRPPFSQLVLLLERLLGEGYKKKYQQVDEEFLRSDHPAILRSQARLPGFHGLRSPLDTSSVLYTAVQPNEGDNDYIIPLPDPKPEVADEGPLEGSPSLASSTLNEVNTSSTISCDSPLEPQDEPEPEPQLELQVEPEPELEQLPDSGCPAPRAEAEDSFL
Tyrosine-protein kinase ABL1, sequence (P00519 whole entry): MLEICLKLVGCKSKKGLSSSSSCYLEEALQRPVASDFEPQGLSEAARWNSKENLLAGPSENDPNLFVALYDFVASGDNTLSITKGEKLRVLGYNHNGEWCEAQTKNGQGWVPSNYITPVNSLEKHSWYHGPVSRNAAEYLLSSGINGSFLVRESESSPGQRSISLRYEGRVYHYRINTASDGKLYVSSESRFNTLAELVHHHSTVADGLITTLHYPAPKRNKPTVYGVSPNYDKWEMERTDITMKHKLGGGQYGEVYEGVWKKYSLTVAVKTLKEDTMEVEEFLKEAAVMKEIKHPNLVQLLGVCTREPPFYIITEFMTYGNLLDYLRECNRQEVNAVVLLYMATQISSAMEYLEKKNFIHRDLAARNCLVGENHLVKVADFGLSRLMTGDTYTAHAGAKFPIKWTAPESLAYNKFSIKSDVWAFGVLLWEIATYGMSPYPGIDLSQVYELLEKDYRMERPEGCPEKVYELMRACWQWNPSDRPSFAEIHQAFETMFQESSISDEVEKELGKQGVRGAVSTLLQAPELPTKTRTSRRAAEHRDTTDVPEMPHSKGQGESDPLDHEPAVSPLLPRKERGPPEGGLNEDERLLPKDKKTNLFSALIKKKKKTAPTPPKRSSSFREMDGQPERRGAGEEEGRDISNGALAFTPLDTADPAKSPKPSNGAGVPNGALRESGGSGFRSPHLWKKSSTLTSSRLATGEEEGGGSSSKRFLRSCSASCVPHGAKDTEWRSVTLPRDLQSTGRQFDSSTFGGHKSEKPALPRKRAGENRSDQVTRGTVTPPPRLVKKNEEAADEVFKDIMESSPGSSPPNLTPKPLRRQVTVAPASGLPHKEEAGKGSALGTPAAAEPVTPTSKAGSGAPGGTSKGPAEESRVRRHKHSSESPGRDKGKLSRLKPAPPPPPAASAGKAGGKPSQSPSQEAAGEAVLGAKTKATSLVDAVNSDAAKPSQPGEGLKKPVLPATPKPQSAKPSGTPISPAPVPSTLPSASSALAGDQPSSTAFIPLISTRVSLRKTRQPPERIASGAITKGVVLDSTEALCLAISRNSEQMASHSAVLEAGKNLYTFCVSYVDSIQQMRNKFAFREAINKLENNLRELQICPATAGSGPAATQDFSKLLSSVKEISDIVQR
Proto-oncogene tyrosine-protein kinase Src, sequence (P12931 2-536 limits assumed): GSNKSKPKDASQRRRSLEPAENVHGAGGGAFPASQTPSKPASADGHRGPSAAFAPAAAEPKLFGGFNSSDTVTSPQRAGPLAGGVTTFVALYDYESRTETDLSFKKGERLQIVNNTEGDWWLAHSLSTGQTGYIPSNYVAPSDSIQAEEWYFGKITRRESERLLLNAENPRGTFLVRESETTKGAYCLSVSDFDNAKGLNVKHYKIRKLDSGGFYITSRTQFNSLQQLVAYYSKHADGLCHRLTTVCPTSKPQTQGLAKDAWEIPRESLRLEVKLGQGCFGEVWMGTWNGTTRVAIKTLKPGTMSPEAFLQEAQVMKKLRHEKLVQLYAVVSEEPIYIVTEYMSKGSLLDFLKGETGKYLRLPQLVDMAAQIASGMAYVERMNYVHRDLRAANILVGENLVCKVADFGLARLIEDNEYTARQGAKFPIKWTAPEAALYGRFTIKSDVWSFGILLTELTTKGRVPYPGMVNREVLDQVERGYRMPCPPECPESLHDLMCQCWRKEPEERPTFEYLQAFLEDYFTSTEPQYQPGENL
Fibroblast growth factor receptor 1, sequence (P11362 whole entry): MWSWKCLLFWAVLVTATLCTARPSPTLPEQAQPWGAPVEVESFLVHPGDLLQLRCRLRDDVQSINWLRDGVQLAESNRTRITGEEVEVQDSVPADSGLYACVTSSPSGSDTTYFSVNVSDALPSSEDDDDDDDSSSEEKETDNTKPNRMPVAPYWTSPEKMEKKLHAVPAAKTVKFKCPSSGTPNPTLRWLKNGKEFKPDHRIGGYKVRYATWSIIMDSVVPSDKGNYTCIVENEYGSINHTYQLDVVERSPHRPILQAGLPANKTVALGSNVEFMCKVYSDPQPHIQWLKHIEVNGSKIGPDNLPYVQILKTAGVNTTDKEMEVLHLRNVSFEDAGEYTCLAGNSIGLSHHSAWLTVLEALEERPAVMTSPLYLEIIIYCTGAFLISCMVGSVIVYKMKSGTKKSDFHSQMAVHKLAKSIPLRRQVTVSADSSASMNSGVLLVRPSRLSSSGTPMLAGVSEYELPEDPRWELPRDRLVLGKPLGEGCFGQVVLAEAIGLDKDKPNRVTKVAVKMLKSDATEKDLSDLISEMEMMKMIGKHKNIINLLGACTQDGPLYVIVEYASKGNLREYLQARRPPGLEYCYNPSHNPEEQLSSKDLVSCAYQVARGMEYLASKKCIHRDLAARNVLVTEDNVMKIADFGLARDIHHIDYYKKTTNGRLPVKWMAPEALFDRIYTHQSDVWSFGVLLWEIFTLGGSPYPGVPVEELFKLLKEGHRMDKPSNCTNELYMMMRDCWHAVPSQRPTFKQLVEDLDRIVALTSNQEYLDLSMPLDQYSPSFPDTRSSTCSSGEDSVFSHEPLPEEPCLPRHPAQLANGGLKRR
Vascular endothelial growth factor receptor 2 (Homo sapiens), sequence (P35968 whole entry): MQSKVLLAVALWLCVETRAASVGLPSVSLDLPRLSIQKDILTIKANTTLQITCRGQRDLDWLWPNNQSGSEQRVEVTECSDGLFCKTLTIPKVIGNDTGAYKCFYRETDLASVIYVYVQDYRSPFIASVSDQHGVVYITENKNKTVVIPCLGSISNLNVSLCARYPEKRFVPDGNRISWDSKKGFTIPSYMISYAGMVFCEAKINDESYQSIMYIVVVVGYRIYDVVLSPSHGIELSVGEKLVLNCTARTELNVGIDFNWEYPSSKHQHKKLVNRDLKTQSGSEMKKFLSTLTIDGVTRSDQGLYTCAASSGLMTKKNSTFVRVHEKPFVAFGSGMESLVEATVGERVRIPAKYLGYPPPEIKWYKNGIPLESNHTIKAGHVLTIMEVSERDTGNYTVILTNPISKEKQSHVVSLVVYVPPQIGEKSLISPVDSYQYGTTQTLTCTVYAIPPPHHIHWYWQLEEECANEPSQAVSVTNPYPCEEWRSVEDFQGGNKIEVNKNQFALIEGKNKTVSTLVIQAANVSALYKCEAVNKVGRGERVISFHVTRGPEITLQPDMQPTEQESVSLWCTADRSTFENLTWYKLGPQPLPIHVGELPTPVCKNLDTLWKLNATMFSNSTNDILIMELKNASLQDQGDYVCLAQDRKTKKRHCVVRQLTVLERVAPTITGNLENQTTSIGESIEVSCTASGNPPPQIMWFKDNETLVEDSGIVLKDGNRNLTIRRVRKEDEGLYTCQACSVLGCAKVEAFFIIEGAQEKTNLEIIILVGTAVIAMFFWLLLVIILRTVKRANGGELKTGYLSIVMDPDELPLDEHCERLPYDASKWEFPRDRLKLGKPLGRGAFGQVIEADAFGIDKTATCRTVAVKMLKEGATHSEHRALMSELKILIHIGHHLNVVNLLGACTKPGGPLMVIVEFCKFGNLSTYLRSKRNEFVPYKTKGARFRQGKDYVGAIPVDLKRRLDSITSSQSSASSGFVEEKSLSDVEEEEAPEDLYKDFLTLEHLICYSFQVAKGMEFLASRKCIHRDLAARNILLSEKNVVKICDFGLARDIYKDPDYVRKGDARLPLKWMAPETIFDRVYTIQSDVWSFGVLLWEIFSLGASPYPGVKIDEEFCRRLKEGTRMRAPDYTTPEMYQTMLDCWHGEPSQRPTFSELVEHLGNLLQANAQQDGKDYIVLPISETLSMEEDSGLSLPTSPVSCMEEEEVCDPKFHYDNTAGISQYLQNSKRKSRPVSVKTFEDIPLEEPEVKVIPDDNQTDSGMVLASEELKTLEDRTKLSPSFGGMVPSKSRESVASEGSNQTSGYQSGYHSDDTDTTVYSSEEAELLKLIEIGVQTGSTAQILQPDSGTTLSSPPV

SMILES: C=CCOc1cc2ncnc(Nc3cccc(C(F)(F)F)c3)c2cc1OC
pIC50 (NIH3T3): < 5.00 | pIC50 (A-431): 5.23

SMILES: Cc1cccc(Nc2ncnc3c2ccc2ccccc23)c1
pIC50 (NIH3T3): < 5.00 | pIC50 (A-431): < 5.00

SMILES: Cc1cccc(Nc2ncnc3cc4c(cc23)n(C)c(=O)n4C)c1
pIC50 (NIH3T3): < 5.00 | pIC50 (A-431): < 5.00

SMILES: COc1cc2ncnc(Nc3cccc(Br)c3)c2cc1OC
inhibition (HUVEC [2]): Active | pIC50 [9]: 5.02 | pIC50 (NIH3T3): < 5.00 | pIC50 (HT-29): < 5.00 | pIC50 (HeLa): < 5.00 | pIC50 (HUVEC [10]): 5.39 | pIC50 [11]: 5.09 | inhibition (Mus musculus [12]): inactive | Activity (HUVEC [15]): Active | Activity (HUVEC [16]): inactive

SMILES: Cn1c(=O)n(C)c2cc3c(Nc4cccc(Br)c4)ncnc3cc21
pIC50 (NIH3T3): < 5.00 | pIC50 (A-431): < 5.00

SMILES: C=CCOc1cc2ncnc(Nc3cccc(Br)c3)c2cc1OC
pIC50 (NIH3T3): < 5.00 | pIC50 (A-431): 5.35

SMILES: FC(F)(F)c1cccc(Nc2ncnc3c2ccc2ccccc23)c1
pIC50 (NIH3T3): < 5.00 | pIC50 (A-431): < 5.00

SMILES: Cc1ccnc(Nc2ncnc3cc4c(cc23)OCCO4)c1
pIC50 (NIH3T3): 5.18 | pIC50 (A-431): 5.29

SMILES: Cc1cccc(Nc2ncnc3cc4c(cc23)OCCO4)n1
pIC50 (NIH3T3): < 5.00 | pIC50 (A-431): < 5.00

SMILES: Cn1c(=O)n(C)c2cc3c(Nc4cccc(C(F)(F)F)c4)ncnc3cc21
pIC50 (NIH3T3): < 5.00 | pIC50 (A-431): < 5.00

SMILES: Brc1cccc(Nc2ncnc3c2ccc2ccccc23)c1
pIC50 (NIH3T3): < 5.00 | pIC50 (A-431): < 5.00

SMILES: C=CCOc1cc2ncnc(Nc3cccc(C)c3)c2cc1OC
pIC50 (NIH3T3): 5.18 | pIC50 (A-431): 5.07

The next lines start with results.

pIC50 (A-431): < 5.00
SMILES: CS(=O)(=O)Nc1cccc(Nc2ncnc3cc4c(cc23)OCCO4)c1
pIC50 (NIH3T3): < 5.00

pIC50 (A-431): < 5.00
SMILES: Cc1ccnc(Nc2ncnc3cc4c(cc23)OCO4)c1
pIC50 (NIH3T3): < 5.00

pIC50 (A-431): < 5.00
SMILES: CS(=O)(=O)Nc1cccc(Nc2ncnc3cc4c(cc23)OCO4)c1
pIC50 (NIH3T3): < 5.00

inhibition [3]: 40% | inhibition [4]: 30% | pIC50 [5]: 7.25 | pIC50 [6]: 6.19 | pIC50 [7]: 7.20 | pIC50 [8]: 7.57 | pIC50 (A-431): 6.18 | pIC50 (HT-29): 6.15 | pIC50 (HeLa): 5.26
SMILES: Cl.c1ccc(-c2cccc(Nc3ncnc4cc5c(cc34)OCCCO5)c2)cc1
Activity [1]: Toxic | inhibition (HUVEC [2]): Active | pIC50 [9]: 5.52 | pIC50 (NIH3T3): 6.04 | pIC50 (HUVEC [10]): 6.04 | pIC50 [11]: 6.15 | inhibition (Mus musculus [12]): Active | Activity (HUVEC [13]): Toxic | Activity (HUVEC [14]): Active | Activity (HUVEC [15]): Active | Activity (HUVEC [16]): inactive

pIC50 (A-431): < 5.00
SMILES: Cc1cccc(Nc2ncnc3cc4c(cc23)OCO4)n1
pIC50 (NIH3T3): < 5.00

inhibition [4]: 50% | pIC50 [5]: 7.62 | pIC50 [6]: 6.19 | pIC50 [18]: 7.00 | pIC50 [7]: 6.75 | pIC50 (HT-29): 6.17 | pIC50 (HeLa): 6.21
SMILES: Cl.c1ccc(-c2cccc(Nc3ncnc4cc5c(cc34)OCCO5)c2)cc1
TGI (Mus musculus [17]): inactive | inhibition (HUVEC [2]): Active | pIC50 [9]: 5.57 | pIC50 (NIH3T3): 6.22 | pIC50 (HUVEC [10]): 7.10 | pIC50 [11]: 6.13 | inhibition (Mus musculus [12]): Active | Activity (HUVEC [13]): Toxic | Activity (HUVEC [14]): Active | Activity (HUVEC [15]): Active | Activity (HUVEC [19]): Active | Activity (HUVEC [16]): Active

pIC50 [5]: 7.29 | pIC50 [6]: 7.49 | pIC50 [18]: 6.61 | pIC50 [7]: 7.20 | pIC50 (HT-29): 6.02
SMILES: Cl.c1ccc(-c2cccc(Nc3ncnc4cc5c(cc34)OCO5)c2)cc1
TGI (Mus musculus [17]): Active | inhibition (HUVEC [2]): Active | pIC50 [9]: 5.55 | pIC50 (NIH3T3): 6.22 | pIC50 (HUVEC [10]): 6.12 | inhibition (Mus musculus [12]): Active | Activity (HUVEC [13]): Non-toxic | Activity (HUVEC [14]): inactive | Activity (HUVEC [15]): Active | Activity (HUVEC [16]): inactive
